Reference: ChEMBL document CHEMBL5653631, “A Potent and Selective ULK1 Inhibitor Suppresses Autophagy and Sensitizes Cancer Cells to Nutrient Stress” (iScience, 2018)
Blank lines part the entries; values can stand above or below the compound they belong to.

Assays:
[1] = target: Activin receptor type-1-like (Homo sapiens) (UniProt P37023); assay: Inhibition of human recombinant ALK1 at 500 nM in presence of ATP by radiometric assay relative to control
How it was run: (§1)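 Panel of 327 recombinant human kinases, each assayed in vitro by radiometric activity assay in duplicate at a single inhibitor concentration per compound, chosen with reference to its ULK1 inhibition. Activity remaining was expressed as percent of vehicle control, and percent inhibition was calculated as 100 minus percent activity remaining.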

[2] = target: T1, Aurora kinase A (Homo sapiens) (UniProt O14965); assay: Inhibition of human recombinant AurA at 500 nM in presence of ATP by radiometric assay relative to control; how it was run: as §1
T1 sequence (whole entry): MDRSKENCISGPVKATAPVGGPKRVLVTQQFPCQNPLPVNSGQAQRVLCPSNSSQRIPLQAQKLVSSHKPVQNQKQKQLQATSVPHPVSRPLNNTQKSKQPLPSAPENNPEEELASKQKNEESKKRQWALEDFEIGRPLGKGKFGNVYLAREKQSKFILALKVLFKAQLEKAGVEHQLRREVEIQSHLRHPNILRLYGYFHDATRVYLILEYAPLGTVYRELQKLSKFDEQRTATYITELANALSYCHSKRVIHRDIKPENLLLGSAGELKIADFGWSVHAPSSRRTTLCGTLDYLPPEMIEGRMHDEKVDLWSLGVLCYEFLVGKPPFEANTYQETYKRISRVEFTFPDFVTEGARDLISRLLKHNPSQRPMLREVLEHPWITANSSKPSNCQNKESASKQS

[3] = target: Leucine-rich repeat serine/threonine-protein kinase 2 (Homo sapiens) (UniProt Q5S007); assay: Inhibition of human recombinant LRRK2 at 500 nM in presence of ATP by radiometric assay relative to control
[4] = target: Protein kinase C delta type (Homo sapiens) (UniProt Q05655); assay: Inhibition of human recombinant PKCd at 500 nM related to control ULK1
Homo sapiens [5] = species on record: Homo sapiens; assay: Inhibition of human recombinant p70S6K at 40 nM in presence of ATP by radiometric assay relative to control
[6] = target: RAC-alpha serine/threonine-protein kinase (Homo sapiens) (UniProt P31749); assay: Inhibition of human recombinant AKT1 at 40 nM related to control ULK1
How it was run: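 Radiometric activity assays in a panel of 327 human recombinant kinases, each run in duplicate at one inhibitor concentration. Activity remaining is expressed as percent of vehicle control, and percent inhibition is calculated as 100% minus percent activity remaining.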

[7] = target: T2, cGMP-dependent protein kinase 2 (Homo sapiens) (UniProt Q13237); assay: Inhibition of human recombinant PKG2 at 40 nM related to control ULK1
T2 sequence (whole entry): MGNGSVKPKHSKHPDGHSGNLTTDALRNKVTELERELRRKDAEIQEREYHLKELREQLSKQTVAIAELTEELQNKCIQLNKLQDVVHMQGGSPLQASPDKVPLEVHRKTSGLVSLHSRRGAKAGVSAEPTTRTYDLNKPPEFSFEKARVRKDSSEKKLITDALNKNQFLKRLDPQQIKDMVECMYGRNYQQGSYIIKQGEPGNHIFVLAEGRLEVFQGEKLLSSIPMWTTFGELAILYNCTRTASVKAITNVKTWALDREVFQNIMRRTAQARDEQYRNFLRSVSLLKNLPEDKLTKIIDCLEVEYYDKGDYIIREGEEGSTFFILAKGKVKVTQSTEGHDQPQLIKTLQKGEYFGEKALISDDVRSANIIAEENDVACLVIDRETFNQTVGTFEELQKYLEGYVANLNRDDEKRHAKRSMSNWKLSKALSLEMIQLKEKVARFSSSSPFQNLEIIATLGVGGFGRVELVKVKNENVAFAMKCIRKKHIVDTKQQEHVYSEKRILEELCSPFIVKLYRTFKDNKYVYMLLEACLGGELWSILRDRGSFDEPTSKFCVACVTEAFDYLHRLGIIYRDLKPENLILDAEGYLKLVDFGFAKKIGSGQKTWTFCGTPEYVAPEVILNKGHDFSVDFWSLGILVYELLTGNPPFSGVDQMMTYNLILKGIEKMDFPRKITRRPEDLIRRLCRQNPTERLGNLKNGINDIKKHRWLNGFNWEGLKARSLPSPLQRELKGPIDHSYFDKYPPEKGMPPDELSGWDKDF

[8] = target: 3-phosphoinositide-dependent protein kinase 1 (Homo sapiens) (UniProt O15530); assay: Inhibition of human recombinant PDK1 at 40 nM in presence of ATP by radiometric assay relative to control
[9] = target: T3, Serine/threonine-protein kinase ICK (Homo sapiens) (UniProt Q9UPZ9); assay: Inhibition of human recombinant ICK at 15 nM in presence of ATP by radiometric assay relative to control
T3 sequence (whole entry): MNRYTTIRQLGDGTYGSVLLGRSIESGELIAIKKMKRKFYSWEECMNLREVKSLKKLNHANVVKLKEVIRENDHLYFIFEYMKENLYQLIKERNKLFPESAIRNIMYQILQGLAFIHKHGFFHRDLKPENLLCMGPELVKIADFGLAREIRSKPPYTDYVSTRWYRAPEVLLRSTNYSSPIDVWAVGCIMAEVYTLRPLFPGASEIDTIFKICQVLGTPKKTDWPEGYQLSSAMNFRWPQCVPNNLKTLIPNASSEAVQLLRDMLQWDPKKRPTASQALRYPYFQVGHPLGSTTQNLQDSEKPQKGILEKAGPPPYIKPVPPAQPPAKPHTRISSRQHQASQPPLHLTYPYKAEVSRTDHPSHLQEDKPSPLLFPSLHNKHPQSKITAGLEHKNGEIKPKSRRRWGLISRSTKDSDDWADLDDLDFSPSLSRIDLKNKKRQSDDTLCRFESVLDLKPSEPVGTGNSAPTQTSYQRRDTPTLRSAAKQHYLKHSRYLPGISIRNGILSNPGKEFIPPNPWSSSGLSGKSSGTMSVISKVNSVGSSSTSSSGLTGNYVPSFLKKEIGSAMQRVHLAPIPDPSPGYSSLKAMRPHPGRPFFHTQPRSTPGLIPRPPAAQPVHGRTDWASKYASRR

Homo sapiens [10] = species on record: Homo sapiens; assay: Inhibition of human recombinant KHS1 at 15 nM in presence of ATP by radiometric assay relative to control
[11] = target: Platelet-derived growth factor receptor alpha (Homo sapiens) (UniProt P16234); assay: Inhibition of human recombinant PDGFRa at 15 nM in presence of ATP by radiometric assay relative to control
[12] = target: Protein-tyrosine kinase 2-beta (Homo sapiens) (UniProt Q14289); assay: Inhibition of human recombinant PYK2 at 15 nM in presence of ATP by radiometric assay relative to control
[13] = target: Calcium/calmodulin-dependent protein kinase type II subunit alpha (Homo sapiens) (UniProt Q9UQM7); assay: Inhibition of human recombinant CaMK2a at 15 nM related to control ULK1
[14] = target: Mitogen-activated protein kinase 1 (Homo sapiens) (UniProt P28482); assay: Inhibition of human recombinant Erk2 at 15 nM related to control ULK1
Chain of Mitogen-activated protein kinase 1 (Homo sapiens) (P28482 whole entry): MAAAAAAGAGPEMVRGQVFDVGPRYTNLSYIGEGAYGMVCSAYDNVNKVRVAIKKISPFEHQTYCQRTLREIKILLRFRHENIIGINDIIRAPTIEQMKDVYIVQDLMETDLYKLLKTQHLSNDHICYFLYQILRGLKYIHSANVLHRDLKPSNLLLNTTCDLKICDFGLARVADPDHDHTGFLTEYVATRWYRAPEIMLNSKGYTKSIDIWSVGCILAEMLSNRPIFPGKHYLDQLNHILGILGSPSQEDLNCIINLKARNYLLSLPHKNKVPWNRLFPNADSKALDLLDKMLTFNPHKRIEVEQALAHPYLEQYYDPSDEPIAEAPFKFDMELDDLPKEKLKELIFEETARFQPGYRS

Chain of Platelet-derived growth factor receptor alpha (Homo sapiens) (P16234 whole entry): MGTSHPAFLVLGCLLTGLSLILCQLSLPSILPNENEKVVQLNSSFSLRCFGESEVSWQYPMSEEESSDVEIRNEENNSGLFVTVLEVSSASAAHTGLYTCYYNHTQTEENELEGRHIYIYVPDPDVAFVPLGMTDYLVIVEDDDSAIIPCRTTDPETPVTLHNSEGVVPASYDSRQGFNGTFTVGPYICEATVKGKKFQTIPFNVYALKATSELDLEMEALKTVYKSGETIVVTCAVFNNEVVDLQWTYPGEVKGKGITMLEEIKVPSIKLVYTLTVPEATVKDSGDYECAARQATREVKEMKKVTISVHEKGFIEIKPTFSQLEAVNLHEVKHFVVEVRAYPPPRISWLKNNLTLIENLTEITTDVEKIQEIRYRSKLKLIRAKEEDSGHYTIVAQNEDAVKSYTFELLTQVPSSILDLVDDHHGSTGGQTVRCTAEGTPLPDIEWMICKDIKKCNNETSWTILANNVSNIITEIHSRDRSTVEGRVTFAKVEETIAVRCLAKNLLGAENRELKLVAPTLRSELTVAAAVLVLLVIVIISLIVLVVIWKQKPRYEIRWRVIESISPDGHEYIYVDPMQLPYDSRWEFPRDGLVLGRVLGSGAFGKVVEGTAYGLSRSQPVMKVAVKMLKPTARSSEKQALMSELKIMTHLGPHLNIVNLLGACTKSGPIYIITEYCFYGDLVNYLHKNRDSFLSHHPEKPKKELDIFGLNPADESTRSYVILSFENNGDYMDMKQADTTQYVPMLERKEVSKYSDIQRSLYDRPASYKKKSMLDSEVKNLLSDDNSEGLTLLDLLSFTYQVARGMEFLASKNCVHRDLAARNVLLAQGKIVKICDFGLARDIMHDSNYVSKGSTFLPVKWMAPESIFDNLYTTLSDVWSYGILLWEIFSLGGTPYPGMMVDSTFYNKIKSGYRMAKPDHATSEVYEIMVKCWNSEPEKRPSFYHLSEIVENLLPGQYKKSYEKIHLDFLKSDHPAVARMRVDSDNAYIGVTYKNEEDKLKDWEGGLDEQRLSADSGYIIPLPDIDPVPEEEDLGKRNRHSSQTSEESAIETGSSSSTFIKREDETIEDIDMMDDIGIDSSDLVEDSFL
Chain of Activin receptor type-1-like (Homo sapiens) (P37023 whole entry): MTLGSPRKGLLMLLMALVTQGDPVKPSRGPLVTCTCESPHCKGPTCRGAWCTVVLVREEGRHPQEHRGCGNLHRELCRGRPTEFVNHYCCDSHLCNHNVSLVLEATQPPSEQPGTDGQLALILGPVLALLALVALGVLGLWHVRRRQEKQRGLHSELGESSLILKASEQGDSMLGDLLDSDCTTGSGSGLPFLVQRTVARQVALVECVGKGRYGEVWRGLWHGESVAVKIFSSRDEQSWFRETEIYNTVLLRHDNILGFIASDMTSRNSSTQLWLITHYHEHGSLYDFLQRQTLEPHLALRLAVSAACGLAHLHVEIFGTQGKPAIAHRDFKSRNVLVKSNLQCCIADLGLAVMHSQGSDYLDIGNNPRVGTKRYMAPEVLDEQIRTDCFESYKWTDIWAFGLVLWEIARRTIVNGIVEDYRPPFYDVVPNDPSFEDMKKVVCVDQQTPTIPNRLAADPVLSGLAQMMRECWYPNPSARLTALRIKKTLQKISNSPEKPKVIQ
Chain of RAC-alpha serine/threonine-protein kinase (Homo sapiens) (P31749 whole entry): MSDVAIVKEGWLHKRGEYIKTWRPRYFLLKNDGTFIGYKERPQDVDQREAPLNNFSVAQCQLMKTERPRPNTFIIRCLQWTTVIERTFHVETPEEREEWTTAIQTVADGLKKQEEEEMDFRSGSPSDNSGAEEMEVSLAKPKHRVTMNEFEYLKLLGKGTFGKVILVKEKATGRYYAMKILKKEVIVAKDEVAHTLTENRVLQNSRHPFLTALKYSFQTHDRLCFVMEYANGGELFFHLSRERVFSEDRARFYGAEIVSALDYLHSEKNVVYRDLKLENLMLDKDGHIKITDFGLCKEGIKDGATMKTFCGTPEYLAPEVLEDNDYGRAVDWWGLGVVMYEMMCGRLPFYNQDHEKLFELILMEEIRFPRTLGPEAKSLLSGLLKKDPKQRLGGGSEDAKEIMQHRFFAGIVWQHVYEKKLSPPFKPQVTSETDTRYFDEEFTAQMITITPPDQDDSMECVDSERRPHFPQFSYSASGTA
Chain of Protein kinase C delta type (Homo sapiens) (Q05655 whole entry, looked up): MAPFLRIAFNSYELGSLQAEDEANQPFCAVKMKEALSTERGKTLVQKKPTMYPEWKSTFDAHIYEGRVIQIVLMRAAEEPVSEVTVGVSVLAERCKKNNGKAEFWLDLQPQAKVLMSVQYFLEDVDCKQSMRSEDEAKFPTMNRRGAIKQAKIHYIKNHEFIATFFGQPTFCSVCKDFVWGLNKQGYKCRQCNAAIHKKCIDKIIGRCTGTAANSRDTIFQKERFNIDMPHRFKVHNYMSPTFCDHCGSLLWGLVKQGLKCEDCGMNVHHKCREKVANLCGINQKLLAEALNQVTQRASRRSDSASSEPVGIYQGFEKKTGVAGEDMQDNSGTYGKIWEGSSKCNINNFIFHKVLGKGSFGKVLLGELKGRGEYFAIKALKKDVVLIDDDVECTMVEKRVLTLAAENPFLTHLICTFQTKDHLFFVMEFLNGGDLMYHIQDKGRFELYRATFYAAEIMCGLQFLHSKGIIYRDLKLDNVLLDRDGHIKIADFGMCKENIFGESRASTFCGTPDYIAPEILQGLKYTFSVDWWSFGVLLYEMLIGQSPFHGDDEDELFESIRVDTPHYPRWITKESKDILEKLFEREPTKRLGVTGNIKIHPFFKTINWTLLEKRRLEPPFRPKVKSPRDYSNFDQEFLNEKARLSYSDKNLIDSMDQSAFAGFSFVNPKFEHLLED
Chain of 3-phosphoinositide-dependent protein kinase 1 (Homo sapiens) (O15530 whole entry, looked up): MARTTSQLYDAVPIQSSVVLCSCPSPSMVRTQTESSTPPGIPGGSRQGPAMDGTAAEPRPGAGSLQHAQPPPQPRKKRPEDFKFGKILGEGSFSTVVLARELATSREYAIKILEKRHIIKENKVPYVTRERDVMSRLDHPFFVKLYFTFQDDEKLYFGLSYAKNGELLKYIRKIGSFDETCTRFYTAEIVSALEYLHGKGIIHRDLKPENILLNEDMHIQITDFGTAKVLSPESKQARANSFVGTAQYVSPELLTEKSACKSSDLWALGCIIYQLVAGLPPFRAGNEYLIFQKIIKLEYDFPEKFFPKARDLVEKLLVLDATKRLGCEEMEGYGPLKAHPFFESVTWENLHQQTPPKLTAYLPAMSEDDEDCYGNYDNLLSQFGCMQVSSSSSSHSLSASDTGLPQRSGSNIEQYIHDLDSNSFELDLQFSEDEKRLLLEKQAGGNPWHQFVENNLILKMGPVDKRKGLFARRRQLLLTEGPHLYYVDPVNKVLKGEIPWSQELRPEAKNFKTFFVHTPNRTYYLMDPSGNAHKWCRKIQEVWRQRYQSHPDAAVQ
Chain of Calcium/calmodulin-dependent protein kinase type II subunit alpha (Homo sapiens) (Q9UQM7 whole entry): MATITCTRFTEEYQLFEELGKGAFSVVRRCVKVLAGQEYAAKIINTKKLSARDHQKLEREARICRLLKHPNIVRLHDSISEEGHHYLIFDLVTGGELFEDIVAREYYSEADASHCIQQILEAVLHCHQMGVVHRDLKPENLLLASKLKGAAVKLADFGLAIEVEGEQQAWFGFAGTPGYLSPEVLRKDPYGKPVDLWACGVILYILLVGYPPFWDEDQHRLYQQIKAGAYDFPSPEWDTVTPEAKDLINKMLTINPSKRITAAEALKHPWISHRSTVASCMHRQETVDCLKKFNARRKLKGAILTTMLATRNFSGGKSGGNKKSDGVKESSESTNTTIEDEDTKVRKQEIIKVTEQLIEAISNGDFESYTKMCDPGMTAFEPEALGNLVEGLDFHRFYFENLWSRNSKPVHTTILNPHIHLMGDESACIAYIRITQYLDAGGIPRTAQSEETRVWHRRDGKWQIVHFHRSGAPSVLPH

inhibition [1]: 0%
inhibition [2]: 80%
inhibition [3]: 35%
fold change (FC) [4]: 0.04
SMILES: CNC(=O)c1ccccc1Oc1nc(Nc2cc(OC)c(OC)c(OC)c2)ncc1Br

inhibition (Homo sapiens [5]): 2%
fold change (FC) [6]: 0
fold change (FC) [7]: 0.01
inhibition [8]: 0%
SMILES: O=C(N[C@@H](C1CC1)C(F)(F)F)c1cc(-c2cnn3cc(-c4ccc(F)cc4)cnc23)cs1

inhibition [9]: 0%
inhibition (Homo sapiens [10]): 14%
inhibition [11]: 5%
inhibition [12]: 0%
fold change (FC) [13]: 0.47
fold change (FC) [14]: 0
SMILES: CC(C)[C@H](NC(=O)c1cc(-c2cnn3cc(-c4ccc(OCCN5CCCCC5)cc4)cnc23)cs1)C(F)(F)F
